Results from ChEMBL document CHEMBL3621126, “Difluoromethyl ketones: Potent inhibitors of wild type and carbamate-insensitive G119S mutant Anopheles gambiae acetylcholinesterase” (Bioorg Med Chem Lett, 2015).
Converted amounts (≈) assume the structure as drawn.

Tests used:
[1] = target: T1, Acetylcholinesterase (Homo sapiens, UniProt P22303); assay: Inhibition of recombinant human AChE after 10 mins by Ellman assay
[2] = target: T1, Acetylcholinesterase; assay: Inhibition of recombinant human AChE after 60 mins by Ellman assay
[3] = target: T2, Acetylcholinesterase (Anopheles gambiae, UniProt Q869C3); assay: Inhibition of recombinant Anopheles gambiae wild type AChE after 60 mins by Ellman assay
T2 sequence (Q869C3 whole entry): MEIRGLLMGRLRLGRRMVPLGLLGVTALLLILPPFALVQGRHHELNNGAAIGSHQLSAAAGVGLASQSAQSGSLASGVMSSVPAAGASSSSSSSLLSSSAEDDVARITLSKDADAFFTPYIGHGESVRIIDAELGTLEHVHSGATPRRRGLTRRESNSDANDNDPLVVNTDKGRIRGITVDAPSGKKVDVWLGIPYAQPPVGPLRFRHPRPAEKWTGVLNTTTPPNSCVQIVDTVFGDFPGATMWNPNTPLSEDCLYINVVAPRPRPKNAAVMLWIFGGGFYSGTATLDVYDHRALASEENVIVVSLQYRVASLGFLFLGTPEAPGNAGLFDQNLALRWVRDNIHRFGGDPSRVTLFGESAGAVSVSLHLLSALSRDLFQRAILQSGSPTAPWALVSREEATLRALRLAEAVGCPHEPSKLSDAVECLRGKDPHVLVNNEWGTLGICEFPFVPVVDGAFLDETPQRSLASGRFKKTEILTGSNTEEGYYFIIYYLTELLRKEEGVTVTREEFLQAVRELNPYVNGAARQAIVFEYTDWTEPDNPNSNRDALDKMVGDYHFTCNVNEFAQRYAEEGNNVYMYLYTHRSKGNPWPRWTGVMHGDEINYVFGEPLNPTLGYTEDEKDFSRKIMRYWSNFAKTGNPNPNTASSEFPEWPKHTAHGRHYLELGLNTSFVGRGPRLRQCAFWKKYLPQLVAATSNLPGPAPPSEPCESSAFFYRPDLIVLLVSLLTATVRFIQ

[4] = Inhibition of recombinant Anopheles gambiae AChE G119S mutant after 60 mins by Ellman assay
[5] = target: T2, Acetylcholinesterase; assay: Inhibition of recombinant Anopheles gambiae wild type AChE after 10 mins by Ellman assay
[6] = Inhibition of Anopheles gambiae AChE G119S mutant after 10 mins by Ellman assay
[7] = target: Acetylcholinesterase (Anopheles gambiae) (UniProt Q869C3); assay: Inhibition of recombinant Anopheles gambiae wild type AChE by Ellman assay; conditions: TDE = time-dependent effect
Sequence of Acetylcholinesterase (Anopheles gambiae) (Q869C3 39-737 limits assumed): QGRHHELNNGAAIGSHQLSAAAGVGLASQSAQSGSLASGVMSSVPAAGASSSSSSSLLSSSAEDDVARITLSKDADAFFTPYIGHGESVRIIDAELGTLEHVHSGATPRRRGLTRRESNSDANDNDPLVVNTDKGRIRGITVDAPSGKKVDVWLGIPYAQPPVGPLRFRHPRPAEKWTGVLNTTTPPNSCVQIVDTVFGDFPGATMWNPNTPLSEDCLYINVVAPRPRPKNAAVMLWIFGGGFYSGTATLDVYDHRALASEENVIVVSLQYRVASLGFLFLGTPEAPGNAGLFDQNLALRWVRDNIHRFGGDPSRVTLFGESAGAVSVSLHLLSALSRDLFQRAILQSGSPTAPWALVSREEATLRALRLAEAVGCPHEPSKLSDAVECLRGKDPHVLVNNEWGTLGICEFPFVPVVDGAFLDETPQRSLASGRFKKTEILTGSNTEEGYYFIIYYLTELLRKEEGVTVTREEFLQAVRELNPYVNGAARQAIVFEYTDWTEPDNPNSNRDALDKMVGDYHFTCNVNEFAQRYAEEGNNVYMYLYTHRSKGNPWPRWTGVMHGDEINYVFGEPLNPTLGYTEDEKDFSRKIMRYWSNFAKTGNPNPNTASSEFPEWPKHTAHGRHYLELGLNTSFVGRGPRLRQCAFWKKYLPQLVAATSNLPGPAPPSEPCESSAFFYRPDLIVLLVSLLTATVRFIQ
Procedure, shortened: (§1)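 Modified Ellman assay in microtiter plates with recombinant enzymes (human AChE, wild-type or G119S Anopheles gambiae AChE). Inhibitor preincubated 10 or 60 min at 23 ± 1°C, pH 7.7, 0.1% (v/v) DMSO, before adding substrate. Ten inhibitor concentrations were run alongside inhibitor-free control wells. IC50 was taken from sigmoidal plots of residual activity (v/v0) vs [I].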

[8] = tested on: Anopheles gambiae; assay: Insecticidal activity against Anopheles gambiae G3 assessed as torsal contact toxicity by measuring mortality at 1000 ug/mL after 24 hrs by filter paper based method; type: functional; conditions: G3, 24 h
Procedure, shortened: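 Adult susceptible G3 An. gambiae were tested by the WHO treated-paper tarsal contact protocol. Papers were treated with ethanolic compound solutions at 1000 µg/mL and dried overnight. Mosquitoes were exposed 1 h and mortality recorded after 24 h.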

[9] = target: T1, Acetylcholinesterase; assay: Inhibition of recombinant human AChE by Ellman assay; conditions: TDE = time-dependent effect; procedure, shortened: as §1
[10] = tested on: Anopheles gambiae; assay: Insecticidal activity against Anopheles gambiae G3 assessed as fumigation mortality at 10 ng/mL after 24 hrs by mason jar assay; type: functional; conditions: G3, 24 h
Procedure, shortened: (§2)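 Fumigation of adult G3 An. gambiae in a sealed 1 L vessel, with % mortality read after 24 h. Nominal concentration was calculated from the inhibitor mass delivered and the vessel volume.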

[11] = tested on: Anopheles gambiae; assay: Insecticidal activity against Anopheles gambiae G3 assessed as mortality at 50 ng/insect after 24 hrs (reference value: 11 +/- 4%); type: functional
[12] = tested on: Anopheles gambiae; assay: Insecticidal activity against Anopheles gambiae G3 assessed as torsal contact toxicity by measuring mortality after 24 hrs by filter paper based method; type: functional; conditions: G3, 24 h
Procedure, shortened: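 Adult susceptible G3 An. gambiae were tested by the WHO treated-paper tarsal contact protocol. Papers were treated with ethanolic compound solutions and dried overnight. Mosquitoes were exposed 1 h and mortality recorded 24 h later.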

[13] = tested on: Anopheles gambiae; assay: Insecticidal activity against Anopheles gambiae G3 assessed as fumigation mortality at 1000 ng/mL after 24 hrs by mason jar assay; type: functional; conditions: G3, 24 h; procedure, shortened: as §2
[14] = tested on: Anopheles gambiae; assay: Insecticidal activity against Anopheles gambiae G3 assessed as mortality after 24 hrs; type: functional

T1 sequence (P22303 whole entry): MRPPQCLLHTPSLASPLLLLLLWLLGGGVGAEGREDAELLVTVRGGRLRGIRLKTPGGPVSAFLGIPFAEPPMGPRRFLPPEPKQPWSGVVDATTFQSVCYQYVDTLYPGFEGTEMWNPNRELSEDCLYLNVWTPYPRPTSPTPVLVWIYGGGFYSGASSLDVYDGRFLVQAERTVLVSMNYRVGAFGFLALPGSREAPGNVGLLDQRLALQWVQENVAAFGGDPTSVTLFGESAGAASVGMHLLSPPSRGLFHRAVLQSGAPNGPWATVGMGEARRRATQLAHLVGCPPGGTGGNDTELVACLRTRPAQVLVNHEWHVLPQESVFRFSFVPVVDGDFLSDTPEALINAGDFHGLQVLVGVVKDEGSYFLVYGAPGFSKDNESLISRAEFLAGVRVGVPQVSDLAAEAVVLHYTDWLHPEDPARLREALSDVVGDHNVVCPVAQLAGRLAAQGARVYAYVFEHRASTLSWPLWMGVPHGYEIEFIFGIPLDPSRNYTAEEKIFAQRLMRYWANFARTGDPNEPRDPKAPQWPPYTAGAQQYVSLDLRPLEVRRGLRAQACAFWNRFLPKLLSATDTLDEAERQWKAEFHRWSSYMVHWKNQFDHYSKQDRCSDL

Row | SMILES | IC50 [1] | IC50 [2] | IC50 [3] | IC50 [4] | IC50 [5] | IC50 [6] | inhibition [7] | mortality at 1000 µg/mL [8] | inhibition [9] | mortality at 0.01 µg/mL [10] | mortality [11] | LC50 [12] | mortality at 1 µg/mL [13] | LD50 [14]
1 | CC(C)n1cc(C(=O)C(F)(F)F)cn1 | 0.0775 µM | 0.121 µM | 0.285 µM | > 10 µM | 0.142 µM | > 10 µM | tde | 20% | tde | – | – | – | – | –
2 | O=C(CF)c1cnn(C2CCCC2)c1 | 2.5 µM | 1.31 µM | 1.54 µM | > 10 µM | 5.86 µM | > 10 µM | – | 0% | – | – | – | – | – | –
3 | CC(C)Cn1cc(C(=O)C(F)(F)F)cn1 | 0.591 µM | 0.678 µM | 1.04 µM | > 10 µM | 0.95 µM | > 10 µM | tde | – | tde | – | – | – | – | –
4 | CC(C)(C)c1cccc(C(=O)C(F)(F)F)c1 | 0.0146 µM | 0.005 µM | 0.0181 µM | 20.8 µM | 0.0534 µM | > 10 µM | tde | 8% | tde | – | – | – | – | –
5 | COP(=O)(OC)OC=C(Cl)Cl [DICHLORVOS] | – | – | 0.0601 µM | 0.3 µM | 0.324 µM | 1.65 µM | – | – | – | 100% | 83% | – | – | –
6 | CCC(C)n1cc(C(=O)C(F)(F)F)cn1 (stereo not drawn) | 0.00647 µM | 0.00884 µM | 0.00229 µM | 2.34 µM | 0.00247 µM | 8.18 µM | tde | 30% | tde | – | – | – | – | –
7 | CNC(=O)Oc1ccccc1OC(C)C [PROPOXUR] | 2.3 µM | 0.59 µM | 0.0436 µM | > 10 µM | 0.182 µM | > 10 µM | – | 39% | – | – | – | 32 mg/L (≈ 153 µM) | 0% | 0.2 ng
8 | CC(C)n1cc(C(=O)C(F)F)cn1 | 0.802 µM | 0.869 µM | 0.43 µM | 8.38 µM | 0.354 µM | 8.29 µM | – | 50% | – | – | – | – | – | –
9 | O=C(c1cnn(C2CCCC2)c1)C(F)(F)F | 0.0052 µM | 0.00611 µM | 0.00154 µM | 3.52 µM | 0.00287 µM | > 10 µM | tde | 40% | tde | – | – | – | – | –
10 | CC(C)n1cc(C(=O)CF)cn1 | > 10 µM | > 10 µM | > 10 µM | > 10 µM | > 10 µM | > 10 µM | – | 85% | – | – | – | – | – | –
11 | CCC(CC)n1cc(C(=O)CF)cn1 | 5.29 µM | 5.19 µM | 0.337 µM | 3 µM | 0.355 µM | 2.99 µM | – | 85% | – | – | – | – | 8% | –
12 | CC(C)(C)c1cccc(C(=O)C(F)F)c1 | 0.00605 µM | – | – | – | – | – | – | 20% | – | – | – | – | – | –
13 | CCCC(C)n1cc(C(=O)C(F)F)cn1 (stereo not drawn) | 0.149 µM | 0.158 µM | 0.0291 µM | 0.297 µM | 0.0234 µM | 0.797 µM | – | 0% | – | – | – | – | – | –
